Test results as given in publication PMC3403534 (Journal of Biomolecular Screening, 2009).
Read-outs that look alike come from different tables or passages of the source.

Experiments:
TNAP [1] = target: T1, TNAP (Homo sapiens, UniProt P05186); conditions: ref Fishman and Sie, 1971; Van Belle, 1976; Farley et al., 1980; cited from earlier work
T1 sequence (P05186 18-501 limits assumed): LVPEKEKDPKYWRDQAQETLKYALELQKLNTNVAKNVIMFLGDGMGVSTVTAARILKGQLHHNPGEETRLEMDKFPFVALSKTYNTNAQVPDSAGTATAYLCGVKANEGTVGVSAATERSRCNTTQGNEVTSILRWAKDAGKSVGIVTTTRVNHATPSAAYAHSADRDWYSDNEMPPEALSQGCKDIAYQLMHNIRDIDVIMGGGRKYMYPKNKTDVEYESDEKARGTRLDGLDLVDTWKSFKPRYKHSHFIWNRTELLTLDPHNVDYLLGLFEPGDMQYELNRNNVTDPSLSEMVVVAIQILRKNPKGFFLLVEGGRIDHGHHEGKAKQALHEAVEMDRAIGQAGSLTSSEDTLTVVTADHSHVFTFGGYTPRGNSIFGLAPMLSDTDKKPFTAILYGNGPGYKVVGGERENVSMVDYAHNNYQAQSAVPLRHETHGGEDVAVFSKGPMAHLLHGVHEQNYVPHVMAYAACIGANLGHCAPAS

IAP = target: T2, IAP (Homo sapiens, UniProt P09923); assay: Luminescent IAP selectivity assay; format: biochemical; conditions: read-out: SDCCG panel IC50 IAP, […] CDP-star
T2 sequence (P09923 20-503 limits assumed): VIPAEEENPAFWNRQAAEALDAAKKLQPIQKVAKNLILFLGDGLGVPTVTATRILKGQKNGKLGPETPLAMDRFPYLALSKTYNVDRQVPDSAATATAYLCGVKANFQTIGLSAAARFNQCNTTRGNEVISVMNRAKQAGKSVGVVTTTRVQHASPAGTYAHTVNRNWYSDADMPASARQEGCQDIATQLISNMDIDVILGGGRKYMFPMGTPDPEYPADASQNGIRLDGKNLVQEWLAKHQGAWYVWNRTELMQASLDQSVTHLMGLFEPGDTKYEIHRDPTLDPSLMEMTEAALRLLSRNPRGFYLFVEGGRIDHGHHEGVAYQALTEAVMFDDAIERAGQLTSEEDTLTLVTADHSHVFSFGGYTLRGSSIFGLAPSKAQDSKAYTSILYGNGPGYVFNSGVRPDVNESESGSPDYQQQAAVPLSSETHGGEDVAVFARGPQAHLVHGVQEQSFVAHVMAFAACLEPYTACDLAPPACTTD

PLAP = PLAP (Homo sapiens, UniProt P05187); assay: Luminescent PLAP selectivity assay; format: biochemical; conditions: read-out: SDCCG panel IC50 PLAP, 85 µM CDP-star
Method in brief: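 Run as an analogue of the luminescent TNAP assay: CDP-star held at the PLAP Km. The TNAP version used 100 mM DEA-HCl pH 9.8, 1 mM MgCl2 and 20 uM ZnCl2, with luminescence read after 30 min at room temperature. Percent inhibition was computed against negative and positive control wells. Dose-response data were fitted to the Hill equation for IC50, excluding nephelometrically precipitating concentrations.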

TNAP [2] = target: T1, TNAP; assay: Luminescent TNAP assay with CDP-star substrate; format: biochemical
TNAP [3] = target: T1, TNAP; format: biochemical; conditions: for MOI vs CDP*: mode of inhibition with respect to CDP-star (UC uncompetitive, C competitive); for MOI vs DEA: mode of inhibition with respect to DEA (C competitive, NC non-competitive)
TNAP [4] = target: T1, TNAP; assay: Colorimetric TNAP assay, pNPP substrate, absorbance at 405 nm; format: biochemical; conditions: colorimetric assays, 1 M DEA, compared with luminescent assay
[5] = read-out: IC50 SAR-Lumi, dry powder compounds, 100 mM DEA
[6] = read-out: SDCCG panel IC50 TNAP

Sequence of PLAP (P05187 23-506 limits assumed): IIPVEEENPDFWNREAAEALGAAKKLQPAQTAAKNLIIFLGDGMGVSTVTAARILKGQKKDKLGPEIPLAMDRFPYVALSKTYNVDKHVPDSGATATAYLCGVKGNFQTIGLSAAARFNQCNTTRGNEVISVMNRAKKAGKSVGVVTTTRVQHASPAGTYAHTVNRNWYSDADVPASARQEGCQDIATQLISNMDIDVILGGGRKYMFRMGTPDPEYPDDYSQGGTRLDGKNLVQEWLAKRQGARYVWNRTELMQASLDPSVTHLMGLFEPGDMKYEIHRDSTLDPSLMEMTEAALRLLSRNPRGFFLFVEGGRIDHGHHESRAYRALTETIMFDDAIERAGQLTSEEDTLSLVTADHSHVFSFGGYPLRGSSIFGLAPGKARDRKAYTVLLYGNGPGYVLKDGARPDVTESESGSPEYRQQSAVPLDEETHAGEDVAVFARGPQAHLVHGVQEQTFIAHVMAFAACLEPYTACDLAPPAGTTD

Row | Structure (SMILES) | Mode of inhibition of TNAP by known inhibitors (TNAP [1]) | IC50 (IAP) [nM] | IC50 (PLAP) [nM] | IC50 (TNAP [2]; [5]) [nM] | IC50 (TNAP [2]; [6]) [nM] | MOI vs CDP* (TNAP [3]) | MOI vs DEA (TNAP [3]) | Activity in the colorimetric assay (TNAP [4])
1 | NC(N)=NCCCC[C@H](N)C(=O)O [L-homoarginine] | inhibited uncompetitively |  |  |  |  |  |  | 
2 | O=C(O)c1cc(-c2ccccc2Cl)n[nH]1 [MLS-0005718] |  | 43500 | > 100000 | 743 | 743 | competitive with CDP-star | competitive mechanism | 
3 | COc1ccc(OC)c(S(=O)(=O)Nc2ccc(O)c(Sc3ncn[nH]3)c2)c1 [MLS-0043574] |  |  |  |  |  |  |  | inactive
4 | c1ccc([C@H]2CN3CCSC3=N2)cc1 [levamisole] | inhibited uncompetitively |  |  |  |  |  |  | 
5 | COc1ccc(C)cc1S(=O)(=O)Nc1cccnc1 [MLS-0010847] |  | > 100000 | > 100000 | 926 | 926 |  |  | 
6 | O=c1cc(-c2cccc3ccccc23)[nH][nH]1 [MLS-0039961] |  | > 100000 | > 100000 | 4620 |  | competitive with CDP-star | non-competitive | 
7 | COc1ccc(OC)c(S(=O)(=O)Nc2cnc3ccccc3c2)c1 [MLS-0038949] |  |  | > 100000 |  |  |  |  | 
8 | O=C1C2CC=CCC2C(=O)N1c1n[nH]c(Cc2ccccc2)n1 (stereo not shown) [MLS-0067142] |  | 539 | 3140 | 186 | 186 | competitive with CDP-star | competitive mechanism | 
